# Data reported in ChEMBL document CHEMBL4811218, “Discovery and optimization of withangulatin A derivatives as novel glutaminase 1 inhibitors for the treatment of triple-negative breast cancer” (Eur J Med Chem, 2021).
# pIC50: −log10 of the molar value.
# What was measured:
# MDA-MB-231 [1] = test: Antiproliferative activity against human MDA-MB-231 cells after 24 hrs by MTT assay; format: functional, cell-based; conditions: MDA-MB-231, 24 h
# MDA-MB-231 [2] = test: Antiproliferative activity against human MDA-MB-231 cells after 24 hrs by MTT assay relative to control; format: functional
# In short: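 MDA-MB-231 cells kept in DMEM with 10% FBS at 37°C, 5% CO2. Seeded at 5×10^3 cells/well and left 24 h, then exposed to compounds at 0.078-10 µM for 24 h. 0.1% DMSO served as the vehicle control. MTT added for 4 h, formazan dissolved in DMSO, absorbance read at 570 nm. IC50 derived. Each run in triplicate, repeated at least three times.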
# [3] = target: T1, Glutaminase kidney isoform, mitochondrial (Homo sapiens) (UniProt O94925); test: Inhibition of human GLS1 at 10 uM relative to control
# T1 sequence (whole entry): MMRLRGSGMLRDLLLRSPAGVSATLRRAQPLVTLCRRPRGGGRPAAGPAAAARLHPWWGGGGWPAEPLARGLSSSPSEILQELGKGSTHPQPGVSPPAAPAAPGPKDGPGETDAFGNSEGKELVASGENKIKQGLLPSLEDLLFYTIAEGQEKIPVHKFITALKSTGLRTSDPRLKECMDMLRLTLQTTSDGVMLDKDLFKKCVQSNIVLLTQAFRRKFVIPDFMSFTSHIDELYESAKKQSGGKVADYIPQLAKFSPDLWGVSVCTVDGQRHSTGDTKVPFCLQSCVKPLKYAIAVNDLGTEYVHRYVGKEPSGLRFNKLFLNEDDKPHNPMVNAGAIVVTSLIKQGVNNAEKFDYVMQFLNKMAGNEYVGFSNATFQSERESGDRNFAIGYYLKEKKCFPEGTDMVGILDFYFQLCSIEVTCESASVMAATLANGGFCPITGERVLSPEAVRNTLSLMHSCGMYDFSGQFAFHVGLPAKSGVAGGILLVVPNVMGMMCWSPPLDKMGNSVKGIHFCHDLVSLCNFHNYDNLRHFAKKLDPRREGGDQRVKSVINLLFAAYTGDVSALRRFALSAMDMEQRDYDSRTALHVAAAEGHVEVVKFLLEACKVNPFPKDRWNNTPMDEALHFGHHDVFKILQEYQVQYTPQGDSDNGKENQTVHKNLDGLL
# In short: (§1)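 Human GLS1 hydrolase activity measured with a commercial GLS1 inhibitor screening kit, following the manufacturer's protocol. Single-point screening was run at 10 μM.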
# [4] = target: T2, Glutaminase kidney isoform, mitochondrial (Homo sapiens, UniProt O94925); test: Inhibition of human GLS1; in short: as §1
# T2 sequence (O94925 whole entry): T1 sequence (whole entry)
Structure (SMILES),pIC50 (MDA-MB-231 [1]),inhibition [3] [%],pIC50 [4],inhibition (INH) (MDA-MB-231 [2]) [%]
CC(=O)O[C@H]1C=C([C@H](C)[C@H]2CC(C)=C(C)C(=O)O2)[C@@]2(C)CC[C@H]3[C@@H](C[C@H]4O[C@]45[C@@H](OC(=O)CCC(=O)Nc4nc6ccccc6s4)C=CC(=O)[C@]35C)[C@@]12O,5.46,< 50,–,79.5
CC(=O)O[C@H]1C=C([C@H](C)[C@H]2CC(C)=C(C)C(=O)O2)[C@@]2(C)CC[C@H]3[C@@H](C[C@H]4O[C@]45[C@@H](OC(=O)CCCC(=O)O)C=CC(=O)[C@]35C)[C@@]12O,< 4.30,< 50,–,–
COc1ccc(NC(=O)CCC(=O)O[C@H]2C(Nc3ccc(OC)cc3)CC(=O)[C@]3(C)[C@H]4CC[C@]5(C)C([C@H](C)[C@H]6CC(C)=C(C)C(=O)O6)=C[C@H](OC(C)=O)[C@]5(O)[C@@H]4C[C@H]4O[C@@]423)cc1 (stereo partly specified),< 4.30,< 50,–,0
O=C(Cc1ccccc1)Nc1nnc(CCSCCc2nnc(NC(=O)Cc3ccccc3)s2)s1,5.04,–,–,68.5
COc1ccc(NC(=O)CCCC(=O)O[C@H]2C(Nc3ccc(OC)cc3)CC(=O)[C@]3(C)[C@H]4CC[C@]5(C)C([C@H](C)[C@H]6CC(C)=C(C)C(=O)O6)=C[C@H](OC(C)=O)[C@]5(O)[C@@H]4C[C@H]4O[C@@]423)cc1 (stereo partly specified),< 4.30,< 50,–,0
CC(=O)O[C@H]1C=C([C@H](C)[C@H]2CC(C)=C(C)C(=O)O2)[C@@]2(C)CC[C@H]3[C@@H](C[C@H]4O[C@]45[C@@H](OC(=O)/C=C/C(=O)O)C=CC(=O)[C@]35C)[C@@]12O,< 4.30,< 50,–,–
CC(=O)O[C@H]1C=C([C@H](C)[C@H]2CC(C)=C(C)C(=O)O2)[C@@]2(C)CC[C@H]3[C@@H](C[C@H]4O[C@]45[C@@H](OC(=O)/C=C/C(=O)Nc4nc6ccccc6s4)C=CC(=O)[C@]35C)[C@@]12O,< 4.30,< 50,–,0
COc1ccc(NC(=O)/C=C/C(=O)O[C@H]2C(Nc3ccc(OC)cc3)CC(=O)[C@]3(C)[C@H]4CC[C@]5(C)C([C@H](C)[C@H]6CC(C)=C(C)C(=O)O6)=C[C@H](OC(C)=O)[C@]5(O)[C@@H]4C[C@H]4O[C@@]423)cc1 (stereo partly specified),< 4.30,< 50,–,0
CC(=O)O[C@H]1C=C([C@H](C)[C@H]2CC(C)=C(C)C(=O)O2)[C@@]2(C)CC[C@H]3[C@@H](C[C@H]4O[C@]45[C@@H](OC(=O)CCCC(=O)Nc4nncs4)C=CC(=O)[C@]35C)[C@@]12O,5.66,< 50,–,71.6
CC(=O)O[C@H]1C=C([C@H](C)[C@H]2CC(C)=C(C)C(=O)O2)[C@@]2(C)CC[C@H]3[C@@H](C[C@H]4O[C@]45[C@@H](OC(=O)CCCC(=O)Nc4ccc(N6CCOCC6)c(F)c4)C(Nc4ccc(N6CCOCC6)c(F)c4)CC(=O)[C@]35C)[C@@]12O (stereo partly specified),< 4.30,< 50,–,0
CC(=O)O[C@H]1C=C([C@H](C)[C@H]2CC(C)=C(C)C(=O)O2)[C@@]2(C)CC[C@H]3[C@@H](C[C@H]4O[C@]45[C@@H](O)C=CC(=O)[C@]35C)[C@@]12O,5.20,41.4,4.74,74.7
CC(=O)O[C@H]1C=C([C@H](C)[C@H]2CC(C)=C(C)C(=O)O2)[C@@]2(C)CC[C@H]3[C@@H](C[C@H]4O[C@]45[C@@H](OC(=O)CCC(=O)Nc4nncs4)C=CC(=O)[C@]35C)[C@@]12O,5.09,< 50,–,77.5
CC(=O)O[C@H]1C=C([C@H](C)[C@H]2CC(C)=C(C)C(=O)O2)[C@@]2(C)CC[C@H]3[C@@H](C[C@H]4O[C@]45[C@@H](OC(=O)CCC(=O)O)C=CC(=O)[C@]35C)[C@@]12O,< 4.30,< 50,–,–

# Now those with a higher pIC50 (MDA-MB-231 [1]), led by results:
pIC50 (MDA-MB-231 [1]),inhibition [3] [%],pIC50 [4],Structure (SMILES),inhibition (INH) (MDA-MB-231 [2]) [%]
5.69,< 50,–,CC(=O)O[C@H]1C=C([C@H](C)[C@H]2CC(C)=C(C)C(=O)O2)[C@@]2(C)CC[C@H]3[C@@H](C[C@H]4O[C@]45[C@@H](OC(=O)CCC(=O)Nc4nccs4)C=CC(=O)[C@]35C)[C@@]12O,79.6
5.73,< 50,–,CC(=O)O[C@H]1C=C([C@H](C)[C@H]2CC(C)=C(C)C(=O)O2)[C@@]2(C)CC[C@H]3[C@@H](C[C@H]4O[C@]45[C@@H](OC(=O)CCC(=O)Nc4ccc(F)cc4)C=CC(=O)[C@]35C)[C@@]12O,80.4
5.74,< 50,–,CC(=O)O[C@H]1C=C([C@H](C)[C@H]2CC(C)=C(C)C(=O)O2)[C@@]2(C)CC[C@H]3[C@@H](C[C@H]4O[C@]45[C@@H](OC(=O)/C=C/C(=O)Nc4nccs4)C=CC(=O)[C@]35C)[C@@]12O,88.4
5.78,53.5,–,CC(=O)O[C@H]1C=C([C@H](C)[C@H]2CC(C)=C(C)C(=O)O2)[C@@]2(C)CC[C@H]3[C@@H](C[C@H]4O[C@]45[C@@H](OC(=O)CCC(=O)Nc4ccc(N6CCOCC6)c(F)c4)C=CC(=O)[C@]35C)[C@@]12O,80.9
5.79,< 50,–,CC(=O)O[C@H]1C=C([C@H](C)[C@H]2CC(C)=C(C)C(=O)O2)[C@@]2(C)CC[C@H]3[C@@H](C[C@H]4O[C@]45[C@@H](OC(=O)CCC(=O)Nc4ccc(N(C)C)cc4)C=CC(=O)[C@]35C)[C@@]12O,83.3
5.81,< 50,–,CC(=O)O[C@H]1C=C([C@H](C)[C@H]2CC(C)=C(C)C(=O)O2)[C@@]2(C)CC[C@H]3[C@@H](C[C@H]4O[C@]45[C@@H](OC(=O)/C=C/C(=O)Nc4ccc(N(C)C)cc4)C=CC(=O)[C@]35C)[C@@]12O,72.1
5.86,52.4,–,CC(=O)O[C@H]1C=C([C@H](C)[C@H]2CC(C)=C(C)C(=O)O2)[C@@]2(C)CC[C@H]3[C@@H](C[C@H]4O[C@]45[C@@H](OC(=O)/C=C/C(=O)Nc4ccc(N6CCOCC6)c(F)c4)C=CC(=O)[C@]35C)[C@@]12O,90.8
5.88,< 50,–,CC(=O)O[C@H]1C=C([C@H](C)[C@H]2CC(C)=C(C)C(=O)O2)[C@@]2(C)CC[C@H]3[C@@H](C[C@H]4O[C@]45[C@@H](OC(=O)/C=C/C(=O)Nc4ccc(F)cc4)C=CC(=O)[C@]35C)[C@@]12O,88.9
5.97,51.8,–,CC(=O)O[C@H]1C=C([C@H](C)[C@H]2CC(C)=C(C)C(=O)O2)[C@@]2(C)CC[C@H]3[C@@H](C[C@H]4O[C@]45[C@@H](OC(=O)CCCC(=O)Nc4ccc(N(C)C)cc4)C=CC(=O)[C@]35C)[C@@]12O,92.6
5.99,< 50,–,COc1ccc(NC(=O)CCC(=O)O[C@H]2C=CC(=O)[C@]3(C)[C@H]4CC[C@]5(C)C([C@H](C)[C@H]6CC(C)=C(C)C(=O)O6)=C[C@H](OC(C)=O)[C@]5(O)[C@@H]4C[C@H]4O[C@]243)cc1,82.9
6.00,< 50,–,CC(=O)O[C@H]1C=C([C@H](C)[C@H]2CC(C)=C(C)C(=O)O2)[C@@]2(C)CC[C@H]3[C@@H](C[C@H]4O[C@]45[C@@H](OC(=O)CCCC(=O)Nc4nccs4)C=CC(=O)[C@]35C)[C@@]12O,84.8
6.10,51.6,–,COc1ccc(NC(=O)/C=C/C(=O)O[C@H]2C=CC(=O)[C@]3(C)[C@H]4CC[C@]5(C)C([C@H](C)[C@H]6CC(C)=C(C)C(=O)O6)=C[C@H](OC(C)=O)[C@]5(O)[C@@H]4C[C@H]4O[C@]243)cc1,94.1
6.17,< 50,–,CC(=O)O[C@H]1C=C([C@H](C)[C@H]2CC(C)=C(C)C(=O)O2)[C@@]2(C)CC[C@H]3[C@@H](C[C@H]4O[C@]45[C@@H](OC(=O)CCCC(=O)Nc4nc6ccccc6s4)C=CC(=O)[C@]35C)[C@@]12O,94.1
6.31,< 50,–,CC(=O)O[C@H]1C=C([C@H](C)[C@H]2CC(C)=C(C)C(=O)O2)[C@@]2(C)CC[C@H]3[C@@H](C[C@H]4O[C@]45[C@@H](OC(=O)CCCC(=O)Nc4ccc(F)cc4)C=CC(=O)[C@]35C)[C@@]12O,95.4
6.36,56.3,–,COc1ccc(NC(=O)CCCC(=O)O[C@H]2C=CC(=O)[C@]3(C)[C@H]4CC[C@]5(C)C([C@H](C)[C@H]6CC(C)=C(C)C(=O)O6)=C[C@H](OC(C)=O)[C@]5(O)[C@@H]4C[C@H]4O[C@]243)cc1,92.9
